Some of the results follow. Values without a mark were called inactive.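 How the source made its calls: active means mean percent activation of the reporter above a cutoff set as the average over tested compounds plus their standard deviation; inactive means the rest.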

Consider 17 compounds from PubChem BioAssay.

The target in the assay is Oxysterols receptor LXR-beta (Homo sapiens) (UniProt P55055). Nature of the assay: nonspecific reporter activation via LXR – cell-based, luminescence, HEK293, H. contortus campaign, counter-screen for hcDAF-12 agonist project, confirmation (AID 743027). Particulars: HEK293 Gal4-LXR tk-luc reporter, 24 h, at 6.8 µM, active compounds read high, normalized: DMSO 0%, positive control 100%. A digest of the protocol: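 material = Gal4-LXR and tk-luc reporter transfected HEK293 cells | benchmarks = DMSO low control, positive-control high control | compound dosing = one nominal 6.8 µM dose, 0.68% DMSO | repeats = three replicates per compound | times = 24 h compound exposure at 37 °C, 5% CO2 | detection = One-Glo luciferase luminescence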
Chain of Oxysterols receptor LXR-beta (Homo sapiens) (P55055 whole entry, looked up, the tested form may be a part): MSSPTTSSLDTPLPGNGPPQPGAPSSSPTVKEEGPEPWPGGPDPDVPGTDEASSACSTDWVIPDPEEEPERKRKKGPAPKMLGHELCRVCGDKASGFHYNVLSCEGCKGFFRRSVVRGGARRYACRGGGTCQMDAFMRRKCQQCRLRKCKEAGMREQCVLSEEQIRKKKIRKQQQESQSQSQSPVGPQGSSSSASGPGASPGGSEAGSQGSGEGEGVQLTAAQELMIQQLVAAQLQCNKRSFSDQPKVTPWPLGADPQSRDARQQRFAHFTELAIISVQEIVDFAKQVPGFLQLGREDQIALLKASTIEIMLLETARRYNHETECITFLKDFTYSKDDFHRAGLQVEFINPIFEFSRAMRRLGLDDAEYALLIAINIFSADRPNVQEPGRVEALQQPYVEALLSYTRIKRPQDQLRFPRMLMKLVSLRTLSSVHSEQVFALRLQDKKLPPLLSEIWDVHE
(The purpose of a counterscreen is to sort out artefacts and off-target activity.)
Turning to `CCc1ccc(-c2cc(C(=O)NN3CCN(C)CC3)c3ccccc3n2)cc1`, the activation was -0.24%.

On to `CN(CC(=O)Nc1cccc(F)c1)C(=O)C1CC(=O)N(CCc2ccccc2)C1` (configuration not stated), for which the activation is -0.05%.

On to `Cc1cccc(Nc2nc(-c3ccccc3)cs2)n1`, for which the activation was 1.85%.

`Cc1cc(C)nc(Nc2n[nH]c(-c3ccccc3N)n2)n1`: the activation was 2.12%.

Consider `O=C(O)CN1c2cccc3cccc(c23)S1(=O)=O`, for which the activation is -0.29%.

For the compound `Cc1nn(CCOc2ccccc2)c(=O)n1-c1ccccc1F`, the activation was 0.49%.

Consider `CC(C)(C)OC(=O)N/N=C/c1ccc(C(=O)O)cc1`, for which the activation was -0.15%.

`Clc1ccc(-c2cc(-c3ccccn3)on2)c(Cl)c1`: the activation is 1.95%.

For `Cc1c(C=O)c2ccccc2n1CC(=O)O`, the activation was -0.12%.

For the compound `O=C(NC1CCCCC1)C(c1cc2ccccc2o1)n1c(=O)c(-c2ccco2)nc2ccccc21` (configuration not stated), the activation is 0.03%.

As to `CN1CCc2ccccc2C1Cc1ccccc1NC(=O)c1sc2ccccc2c1Cl` (configuration not stated), the activation is -0.05%.

On to `c1ccc(-c2cc(-c3ccccc3)[nH]n2)cc1`, for which the activation was 1.43%.

In the case of `Cc1ccc(-c2nc3ccccc3[nH]2)cc1N`, the activation is 2.07%.

In the case of `O=C(Cn1ccc([N+](=O)[O-])n1)NCc1cccs1`, the activation is -0.27%.

In the case of `COc1cc2ccccc2cc1C(=O)Nc1ccccc1C`, the activation was 0.82%.

Take `CNc1nc(Nc2ccc(C)c(Cl)c2)nc(N)c1[N+](=O)[O-]`: the activation was 0.77%.

For `O=C(O)c1[nH]c2ccccc2c1C(c1cccc(O)c1)c1c(C(=O)O)[nH]c2ccccc12`, the activation was -0.02%.
